Results reported in ChEMBL document CHEMBL1158773, “Cinnamylphenols from Phyllodium pulchellum” (J Nat Prod, 2005).

Columns and labels:
HepG2 = assay: Cytotoxicity against human HepG2 cells by MTT assay; type: functional, cell-based
Outline: (§1)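 HepG2 (hepatoma line HA22T) and KB (epidermoid carcinoma, CCRC 60017) cells seeded at (1-1.5) × 10^4/mL and incubated overnight at 37 °C in 5% CO₂. On day 3, MTT (5 mg/mL solution) was added for 4 h, then formazan was dissolved in DMSO and read spectrophotometrically.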

KB = assay: Cytotoxicity against human KB cells by MTT assay; type: functional, cell-based; outline: as §1

SMILES | IC50 (HepG2) | IC50 (KB)
COc1c(O)ccc(C=O)c1OC | > 100 µM | > 100 µM
CC1(C)C=Cc2c(cc(O)c3c(=O)c(O)c(-c4ccc(O)cc4)oc23)O1 [CITRUSINOL] | 43.3 µM | 42.3 µM
COc1c(O)ccc(/C=C\Cc2ccc(O)cc2)c1OC [PULCHELSTYRENE A] | > 100 µM | > 100 µM
COc1cc(C/C=C\c2ccc(O)c(OC)c2OC)ccc1O [PULCHELSTYRENE B] | > 100 µM | 55.6 µM
COc1cc(C/C=C/c2ccc(OC)c(O)c2OC)ccc1O [PULCHELSTYRENE C] | > 100 µM | 39.8 µM
COc1cc2c(c(OC)c1O)C=CCC21C=CC(=O)C=C1 [PULCHELSTYRENE D] | > 100 µM | > 100 µM
CC1(C)C=Cc2c(cc(O)c3c2O[C@H](c2ccc(O)cc2)[C@@H](O)C3=O)O1 [YUKOVANOL] | > 100 µM | > 100 µM
